According to ChEMBL document CHEMBL1125678, “Quinazolineacetic acids and related analogues as aldose reductase inhibitors” (J Med Chem, 1991):

How the values were obtained:
[1] = biological target: Aldo-keto reductase family 1 member B1 (Bos taurus) (UniProt P16116); experiment: In vitro inhibition of aldose reductase in partially purified bovine lens preparation at a concentration of 10e -7M.
How it was run: (§1)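 Enzyme from bovine lens, partially purified by the cited method with the final chromatographic step omitted. DL-Glyceraldehyde was the substrate. Test compounds were run in duplicate at 1×10⁻⁵, 1×10⁻⁶, 1×10⁻⁷ or 4×10⁻⁸ M. Values are % inhibition of enzymatic activity.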

[2] = biological target: Aldo-keto reductase family 1 member B1 (Bos taurus) (UniProt P16116); experiment: In vitro inhibition of aldose reductase in partially purified bovine lens preparation at a concentration of 4*10e -8M.; how it was run: as §1
Rattus norvegicus [3] = experiment: In vivo inhibition of galactitol accumulation in the diaphragm of rats fed 20% galactose for 4 day at 91 mg/kg/day dose; assay type: functional
How it was run: (§2)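 Male Sprague-Dawley rats (50–70 g) in groups of six were fed chow with 20% (w/w) galactose. Controls received 20% glucose instead. Test compound was mixed into the diet, and dose was calculated from actual food intake. Rats were killed by decapitation after 4 days. Result is % lowering of tissue galactitol versus galactose-fed controls, as the mean of six animals, compared by Dunnett's multiple comparison.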

Rattus norvegicus [4] = experiment: In vivo inhibition of galactitol accumulation in the sciatic nerve of rats fed 20% galactose for 4 day at 91 mg/kg/day dose; assay type: functional; how it was run: as §2
Rattus norvegicus [5] = experiment: In vivo inhibition of galactitol accumulation in the sciatic nerve of rats fed 20% galactose for 4 day at 95 mg/kg/day dose; NS= No Significant inhibition of polyol accumulation; assay type: functional, organism-based
Rattus norvegicus [6] = experiment: In vivo inhibition of galactitol accumulation in the diaphragm of rats fed 20% galactose for 4 day at 109 mg/kg/day dose; assay type: functional; how it was run: as §2
Rattus norvegicus [7] = experiment: In vivo inhibition of galactitol accumulation in the diaphragm of rats fed 20% galactose for 4 day at 92 mg/kg/day dose; assay type: functional; how it was run: as §2
Rattus norvegicus [8] = experiment: In vivo inhibition of galactitol accumulation in the sciatic nerve of rats fed 20% galactose for 4 day at 92 mg/kg/day dose; assay type: functional
Rattus norvegicus [9] = experiment: In vivo inhibition of galactitol accumulation in the diaphragm of rats fed 20% galactose for 4 day at 115 mg/kg/day dose; assay type: functional; how it was run: as §2
Rattus norvegicus [10] = experiment: In vivo inhibition of galactitol accumulation in the sciatic nerve of rats fed 20% galactose for 4 day at 115 mg/kg/day dose; assay type: functional; how it was run: as §2
Rattus norvegicus [11] = experiment: In vivo inhibition of galactitol accumulation in the diaphragm of rats fed 20% galactose for 4 day at 90 mg/kg/day dose; assay type: functional; how it was run: as §2
Rattus norvegicus [12] = experiment: In vivo inhibition of galactitol accumulation in the sciatic nerve of rats fed 20% galactose for 4 day at 101 mg/kg/day dose; assay type: functional; how it was run: as §2
Rattus norvegicus [13] = experiment: In vivo inhibition of galactitol accumulation in the diaphragm of rats fed 20% galactose for 4 day at 101 mg/kg/day dose; assay type: functional; how it was run: as §2
Rattus norvegicus [14] = experiment: In vivo inhibition of galactitol accumulation in the sciatic nerve of rats fed 20% galactose for 4 day at 97 mg/kg/day dose; assay type: functional
Rattus norvegicus [15] = experiment: In vivo inhibition of galactitol accumulation in the diaphragm of rats fed 20% galactose for 4 day at 97 mg/kg/day dose; assay type: functional; how it was run: as §2
Rattus norvegicus [16] = experiment: In vivo inhibition of galactitol accumulation in the sciatic nerve of rats fed 20% galactose for 4 day at 105 mg/kg/day dose; NS = No Significant inhibition of polyol accumulation; assay type: functional, organism-based; how it was run: as §2
Rattus norvegicus [17] = experiment: In vivo inhibition of galactitol accumulation in the diaphragm of rats fed 20% galactose for 4 day at 105 mg/kg/day dose; NS = No Significant inhibition of polyol accumulation; assay type: functional, organism-based; how it was run: as §2
Rattus norvegicus [18] = experiment: In vivo inhibition of galactitol accumulation in the diaphragm of rats fed 20% galactose for 4 day at 81 mg/kg/day dose; assay type: functional; how it was run: as §2
[19] = biological target: Aldo-keto reductase family 1 member B1 (Bos taurus) (UniProt P16116); experiment: In vitro inhibition of Aldose reductase in partially purified bovine lens preparation at a concentration of 10e -7M.; how it was run: as §1
[20] = biological target: Aldo-keto reductase family 1 member B1 (Bos taurus) (UniProt P16116); experiment: in vitro inhibition of Aldose reductase in partially purified bovine lens preparation at a concentration of 10e-6 M.
Rattus norvegicus [21] = experiment: In vivo inhibition of galactitol accumulation in the sciatic nerve of rats fed 20% galactose for 4 day at 79 mg/kg/day dose; NS = No Significant inhibition of polyol accumulation; assay type: functional, organism-based; how it was run: as §2
Rattus norvegicus [22] = experiment: In vivo inhibition of galactitol accumulation in the diaphragm of rats fed 20% galactose for 4 day at 79 mg/kg/day dose; NS = No Significant inhibition of polyol accumulation; assay type: functional, organism-based; how it was run: as §2
Rattus norvegicus [23] = experiment: In vivo inhibition of galactitol accumulation in the sciatic nerve of rats fed 20% galactose for 4 day at 88 mg/kg/day dose; NS = No Significant inhibition of polyol accumulation; assay type: functional, organism-based; how it was run: as §2
Rattus norvegicus [24] = experiment: In vivo inhibition of galactitol accumulation in the diaphragm of rats fed 20% galactose for 4 day at 88 mg/kg/day dose; assay type: functional, organism-based; how it was run: as §2
Rattus norvegicus [25] = experiment: In vivo inhibition of galactitol accumulation in the sciatic nerve of rats fed 20% galactose for 4 day at 90 mg/kg/day dose; NS = No Significant inhibition of polyol accumulation; assay type: functional, organism-based; how it was run: as §2
Rattus norvegicus [26] = experiment: In vivo inhibition of galactitol accumulation in the diaphragm of rats fed 20% galactose for 4 day at 90 mg/kg/day dose; NS = No Significant inhibition of polyol accumulation; assay type: functional, organism-based; how it was run: as §2
[27] = biological target: Aldo-keto reductase family 1 member B1 (Bos taurus) (UniProt P16116); experiment: in vitro inhibition of aldose reductase in partially purified bovine lens preparation at a concentration of 10e -5M.
Rattus norvegicus [28] = experiment: In vivo inhibition of galactitol accumulation in the diaphragm of rats fed 20% galactose for 4 day at 100 mg/kg/day dose; assay type: functional; how it was run: as §2
Rattus norvegicus [29] = experiment: In vivo inhibition of galactitol accumulation in the sciatic nerve of rats fed 20% galactose for 4 day at 100 mg/kg/day dose; NS = No Significant inhibition of polyol accumulation; assay type: functional, organism-based; how it was run: as §2
Rattus norvegicus [30] = experiment: In vivo inhibition of galactitol accumulation in the diaphragm of rats fed 20% galactose for 4 day at 103 mg/kg/day dose; assay type: functional; how it was run: as §2
Rattus norvegicus [31] = experiment: In vivo inhibition of galactitol accumulation in the diaphragm of rats fed 20% galactose for 4 day at 102 mg/kg/day dose; assay type: functional; how it was run: as §2
Rattus norvegicus [32] = experiment: In vivo inhibition of galactitol accumulation in the sciatic nerve of rats fed 20% galactose for 4 day at 102 mg/kg/day dose; assay type: functional; how it was run: as §2
Rattus norvegicus [33] = experiment: in vivo inhibition of galactitol accumulation in the sciatic nerve of rats fed 20% galactose for 4 day; settings: 96 h

Structure (SMILES): O=C(O)Cn1c(=O)c2cc(Cl)ccc2n(Cc2ccc(Br)cc2F)c1=O
- inhibition [1]: 80%
- inhibition [2]: 51%
- Lowering (Rattus norvegicus [3]): 78%
- Lowering (Rattus norvegicus [4]): 47%

Structure (SMILES): O=C(O)CN1C(=O)N(Cc2ccc(Cl)c(Cl)c2)Cc2ccccc21
- inhibition [1]: 53%
- inhibition [2]: 31%
- Lowering (Rattus norvegicus [5]): Not significant
- Lowering (Rattus norvegicus [6]): 30%

Structure (SMILES): O=C(O)Cn1c(=O)c2cc(Br)ccc2n(Cc2ccc(Cl)c(Cl)c2)c1=O
- inhibition [1]: 83%
- inhibition [2]: 47%
- Lowering (Rattus norvegicus [7]): 78%
- Lowering (Rattus norvegicus [8]): 62%

Structure (SMILES): O=C(O)Cn1c(=O)c2ccccc2n(Cc2ccc(Br)cc2F)c1=O
- inhibition [1]: 71%
- inhibition [2]: 34%
- Lowering (Rattus norvegicus [9]): 58%
- Lowering (Rattus norvegicus [10]): 54%

Structure (SMILES): O=C(O)CN1CN(Cc2ccc(Br)cc2F)c2ccc(Cl)cc2C1=O
- inhibition [1]: 51%
- inhibition [2]: 23%
- Lowering (Rattus norvegicus [5]): Not significant
- Lowering (Rattus norvegicus [11]): 38%

Structure (SMILES): O=C(O)Cn1c(=O)n(Cc2ccc(Cl)c(Cl)c2)c(=O)c2cc(Cl)ccc21
- inhibition [1]: 88%
- inhibition [2]: 64%
- Lowering (Rattus norvegicus [12]): 38%
- Lowering (Rattus norvegicus [13]): 68%

Structure (SMILES): O=C(O)Cn1c(=O)c2cc(I)ccc2n(Cc2ccc(Br)cc2F)c1=O
- inhibition [1]: 83%
- inhibition [2]: 64%
- Lowering (Rattus norvegicus [14]): 64%
- Lowering (Rattus norvegicus [15]): 83%

Structure (SMILES): O=C(O)Cn1c(=O)c2sccc2n(Cc2ccc(Br)cc2F)c1=O
- inhibition [1]: 68%
- inhibition [2]: 43%
- Lowering (Rattus norvegicus [16]): Not significant
- Lowering (Rattus norvegicus [17]): Not significant

Structure (SMILES): O=C(O)CN1Cc2ccccc2N(Cc2ccc(Cl)c(Cl)c2)C1=O
- inhibition [1]: 68%
- inhibition [2]: 41%
- Lowering (Rattus norvegicus [5]): Not significant
- Lowering (Rattus norvegicus [18]): 38%

Structure (SMILES): Cc1nc2cc3ccccc3cc2c(=O)n1CC(=O)O
- inhibition [19]: 28%
- inhibition [20]: 76%
- Lowering (Rattus norvegicus [21]): Not significant
- Lowering (Rattus norvegicus [22]): Not significant

Structure (SMILES): Cc1sc2c(c1C)c(=O)n(CC(=O)O)c(=O)n2Cc1ccc(Cl)c(Cl)c1
- inhibition [1]: 79%
- inhibition [2]: 51%
- Lowering (Rattus norvegicus [23]): Not significant
- Lowering (Rattus norvegicus [24]): Not significant

Structure (SMILES): CC(C)c1nc2ccc(Br)cc2c(=O)n1CC(=O)O
- Lowering (Rattus norvegicus [25]): Not significant
- Lowering (Rattus norvegicus [26]): Not significant
- inhibition [27]: 40%

Structure (SMILES): O=C(O)Cn1c(=O)c2c3c(sc2n(Cc2ccc(Cl)c(Cl)c2)c1=O)CCCC3
- inhibition [1]: 86%
- inhibition [2]: 63%
- Lowering (Rattus norvegicus [28]): 19%
- Lowering (Rattus norvegicus [29]): Not significant

Structure (SMILES): O=C(O)Cn1c(=O)c2ccc(F)cc2n(Cc2ccc(Br)cc2F)c1=O
- inhibition [1]: 74%
- inhibition [2]: 53%
- Lowering (Rattus norvegicus [5]): Not significant
- Lowering (Rattus norvegicus [30]): 63%

Structure (SMILES): Cc1ccc2c(c1)c(=O)n(CC(=O)O)c(=O)n2Cc1ccc(Cl)c(Cl)c1
- inhibition [1]: 80%
- inhibition [2]: 40%
- Lowering (Rattus norvegicus [31]): 76%
- Lowering (Rattus norvegicus [32]): 65%

Structure (SMILES): COc1ccc2c(C(=S)N(C)CC(=O)O)cccc2c1C(F)(F)F [TOLRESTAT]
- ED50 (Rattus norvegicus [33]): 6.4 mg/kg/day
